# Experimental data published in ChEMBL document CHEMBL4145530, “Design, synthesis and pharmacological evaluation of N-benzyl-piperidinyl-aryl-acylhydrazone derivatives as donepezil hybrids: Discovery of novel multi-target anti-alzheimer prototype drug candidates” (Eur J Med Chem, 2018).
# Assays:
# Mus musculus [1] = experiment: Anti-inflammatory activity in Swiss mouse assessed as reduction in carrageenan-induced paw edema by measuring paw volume […] po pretreated for 1 hr followed by carrageenan injection and measured after 1 to 5 hrs by plethysmometric method (reference value: 67.73 +/- 4.2 uL); format: functional
# Summary of the method: (§1)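 Male Swiss mice (22–28 g) were fasted overnight and dosed orally with vehicle (2% DMSO in sterile saline), compound or indomethacin 1 h before intraplantar carrageenan. Groups (n=10) were matched on basal paw volume. Right hind paw volume was read by plethysmometer at 1, 3 and 5 h and expressed as change from basal.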
# Mus musculus [2] = experiment: Antinociceptive activity in formalin-induced Swiss mouse model of hyperalgesia assessed as time spent licking the injected paw in last phase at […], po pretreated for 1 hr followed by formalin injection and measured at 20 to 30 mins (reference value: 135.8 +/- 10.7 secs); format: functional
# [3] = target: Acetylcholinesterase (Electrophorus electricus) (UniProt O42275); experiment: (§2) Inhibition of electric eel AChE using acetylthiocholine iodide as substrate preincubated for 10 mins followed by substrate addition by Ellman's method
# Chain of Acetylcholinesterase (Electrophorus electricus) (O42275 24-633 limits assumed): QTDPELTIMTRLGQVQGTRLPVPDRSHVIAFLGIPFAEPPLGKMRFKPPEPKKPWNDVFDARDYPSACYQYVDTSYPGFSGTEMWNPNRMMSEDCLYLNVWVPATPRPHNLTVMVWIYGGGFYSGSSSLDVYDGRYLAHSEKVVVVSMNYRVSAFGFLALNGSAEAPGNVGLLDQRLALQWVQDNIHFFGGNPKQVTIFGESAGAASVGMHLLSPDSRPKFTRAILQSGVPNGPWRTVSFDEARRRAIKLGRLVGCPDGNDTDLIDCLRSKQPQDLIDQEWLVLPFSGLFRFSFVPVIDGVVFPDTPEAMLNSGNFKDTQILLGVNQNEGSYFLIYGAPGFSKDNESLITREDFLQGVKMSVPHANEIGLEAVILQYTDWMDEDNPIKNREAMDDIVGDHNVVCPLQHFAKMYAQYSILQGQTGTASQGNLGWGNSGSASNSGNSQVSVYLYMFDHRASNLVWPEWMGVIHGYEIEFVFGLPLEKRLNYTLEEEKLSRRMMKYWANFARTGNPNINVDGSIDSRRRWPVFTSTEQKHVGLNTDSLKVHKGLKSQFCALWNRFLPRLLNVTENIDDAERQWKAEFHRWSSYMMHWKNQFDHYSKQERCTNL
# Acetylcholinesterase [4] = target: T1, Acetylcholinesterase (Electrophorus electricus, UniProt O42275); experiment: as §2
# T1 sequence (O42275 whole entry): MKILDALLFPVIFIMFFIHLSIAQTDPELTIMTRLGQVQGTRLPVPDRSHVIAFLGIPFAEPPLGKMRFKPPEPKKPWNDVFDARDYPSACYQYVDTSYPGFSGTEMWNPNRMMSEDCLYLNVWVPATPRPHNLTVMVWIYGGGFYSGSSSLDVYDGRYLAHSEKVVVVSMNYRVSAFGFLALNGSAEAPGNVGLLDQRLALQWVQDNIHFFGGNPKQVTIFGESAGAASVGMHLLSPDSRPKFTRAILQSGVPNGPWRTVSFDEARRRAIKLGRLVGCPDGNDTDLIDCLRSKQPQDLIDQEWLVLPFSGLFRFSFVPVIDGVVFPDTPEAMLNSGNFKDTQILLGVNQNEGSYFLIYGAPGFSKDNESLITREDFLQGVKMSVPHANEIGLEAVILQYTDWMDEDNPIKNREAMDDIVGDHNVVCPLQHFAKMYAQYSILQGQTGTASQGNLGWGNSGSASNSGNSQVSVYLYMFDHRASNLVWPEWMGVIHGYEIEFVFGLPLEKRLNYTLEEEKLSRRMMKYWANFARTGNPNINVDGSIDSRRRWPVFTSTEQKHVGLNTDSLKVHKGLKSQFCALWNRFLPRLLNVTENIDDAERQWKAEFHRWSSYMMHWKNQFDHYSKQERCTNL
# [5] = target: Acetylcholinesterase (Electrophorus electricus) (UniProt O42275); experiment: Inhibition of electric eel AChE at 100 uM using acetylthiocholine iodide as substrate preincubated for 10 mins followed by substrate addition by Ellman's method relative to control
# Acetylcholinesterase [6] = target: T1, Acetylcholinesterase; experiment: Non-competitive inhibition of electric eel AChE using acetylthiocholine iodide as substrate preincubated for 10 mins followed by substrate addition by Ellman's method
# Summary of the method: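 Substrate-competition kinetics with E. electricus AChE by Ellman's method: 10 min enzyme–DTNB–compound preincubation in 0.1 M phosphate, pH 7.4, then acetylthiocholine; A412 was read every 12 s for 5 min at rt. Three independent data sets, each in triplicate, were averaged and fitted to a simple noncompetitive model. That model was compared with mixed linear inhibition by AICc probability ratio.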
# Cholinesterase = Cholinesterase (Equus caballus, UniProt P81908); experiment: (§3) Inhibition of […] preincubated for 10 mins followed by substrate addition by Ellman's method
# Chain of Cholinesterase (P81908 whole entry): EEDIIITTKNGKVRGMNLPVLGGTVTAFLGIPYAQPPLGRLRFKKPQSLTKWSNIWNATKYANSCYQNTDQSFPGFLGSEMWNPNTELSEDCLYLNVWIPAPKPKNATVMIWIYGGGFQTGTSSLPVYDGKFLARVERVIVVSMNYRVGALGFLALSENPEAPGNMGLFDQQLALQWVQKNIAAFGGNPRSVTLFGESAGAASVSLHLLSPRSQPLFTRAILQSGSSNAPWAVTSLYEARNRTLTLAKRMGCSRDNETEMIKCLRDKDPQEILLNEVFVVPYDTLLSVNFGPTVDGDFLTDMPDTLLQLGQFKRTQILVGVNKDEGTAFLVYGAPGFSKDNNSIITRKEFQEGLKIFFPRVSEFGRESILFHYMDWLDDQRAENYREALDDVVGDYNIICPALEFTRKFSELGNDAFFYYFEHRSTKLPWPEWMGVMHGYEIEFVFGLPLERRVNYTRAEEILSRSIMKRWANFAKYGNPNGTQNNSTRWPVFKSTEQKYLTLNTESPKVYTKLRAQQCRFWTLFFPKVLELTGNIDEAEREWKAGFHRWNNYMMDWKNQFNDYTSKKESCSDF
# [7] = target: Cholinesterase (Equus caballus) (UniProt P81908); experiment: as §3
# Chain of Cholinesterase (Equus caballus) (P81908 whole entry): as above
# Mus musculus [8] = experiment: Anti-inflammatory activity in po dosed Swiss mouse assessed as reduction in carrageenan-induced paw edema pretreated for 1 hr followed by carrageenan injection and measured after 1 to 5 hrs by plethysmometric method; format: functional; details: read-out: ID50 (the source's name); summary of the method: as §1
# Mus musculus [9] = experiment: Antinociceptive activity in formalin-induced Swiss mouse model of hyperalgesia assessed as time spent licking the injected paw in early phase at 100 mM/kg, po pretreated for 1 hr followed by formalin injection and measured up to 5 mins (reference value: 74 +/- 7.7 secs); format: functional
# [10] = Selectivity ratio of IC50 for equine serum BuChE to IC50 for electric eel AChE
# Summary of the method: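 Ellman kinetic assay with Electrophorus electricus AChE (acetylthiocholine) and equine serum BuChE (butyrylthiocholine iodide), […]. Enzyme was preincubated 10 min with DTNB and compound in 0.1 M sodium phosphate, pH 7.4 (final DMSO <0.2%), before substrate was added. A412 was read every 12 s for 5 min at rt to give maximum velocity. IC50 is the geometric mean of 2–3 curves, each 6 concentrations in triplicate. Selectivity is IC50 BuChE/IC50 AChE.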
# Mus musculus [11] = experiment: Antinociceptive activity in carrageenan-induced Swiss mouse model of mechanical hyperalgesia assessed as mechanical hyperalgesic index pretreated orally for 1 hr followed by carrageenan challenge by Von Frey filament assay; format: functional
# Summary of the method: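 Swiss mice were placed in wire-screen acrylic boxes 60 min before testing. Vehicle, compound or indomethacin was given orally 1 h before intraplantar carrageenan. Mechanical threshold was found by the von Frey up-and-down method, with at least 6 trials at 10 s intervals, raising filament mass until paw withdrawal. Results are given as threshold in grams; n=8.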
# [12] = target: T2, Prostaglandin G/H synthase 1 (Ovis aries) (UniProt P05979); experiment: Inhibition of ovine COX1 at 10 uM using arachidonic acid as substrate preincubated for 120 mins followed by substrate addition measured for 5 secs by chemiluminescence assay relative to control
# T2 sequence (whole entry): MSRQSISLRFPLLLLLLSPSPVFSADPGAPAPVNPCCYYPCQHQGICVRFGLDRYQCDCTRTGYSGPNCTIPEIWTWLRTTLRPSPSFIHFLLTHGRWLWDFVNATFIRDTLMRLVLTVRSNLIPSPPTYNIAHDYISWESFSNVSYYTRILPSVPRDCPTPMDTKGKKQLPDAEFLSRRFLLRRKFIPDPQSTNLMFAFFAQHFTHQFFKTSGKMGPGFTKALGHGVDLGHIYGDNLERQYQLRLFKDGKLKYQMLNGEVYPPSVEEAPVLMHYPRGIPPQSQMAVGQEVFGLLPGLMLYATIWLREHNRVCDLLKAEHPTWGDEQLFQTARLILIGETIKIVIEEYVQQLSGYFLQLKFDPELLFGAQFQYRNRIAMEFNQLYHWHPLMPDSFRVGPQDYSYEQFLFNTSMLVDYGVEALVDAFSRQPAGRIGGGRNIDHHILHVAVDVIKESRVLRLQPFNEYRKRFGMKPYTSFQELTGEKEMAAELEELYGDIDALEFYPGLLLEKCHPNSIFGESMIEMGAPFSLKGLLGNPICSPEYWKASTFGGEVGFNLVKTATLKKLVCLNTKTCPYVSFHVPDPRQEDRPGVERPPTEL
# Summary of the method: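 COX-1 or COX-2 with heme was preincubated 120 min with compound (10 µM) in assay buffer. Arachidonic acid and a chemiluminescent substrate were then added at room temperature and peroxidative activity was read for 5 s; ibuprofen was the reference. Selectivity index was taken as the ratio of maximum COX-2 inhibition to COX-1 inhibition. Two independent experiments.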
# Mus musculus [13] = experiment: Antinociceptive activity in formalin-induced Swiss mouse model of hyperalgesia assessed as time spent licking the injected paw in last phase at 39 mM/kg, po pretreated for 1 hr followed by formalin injection and measured at 20 to 30 mins (reference value: 135.8 +/- 10.7 secs); format: functional
# Mus musculus [14] = experiment: Antinociceptive activity in formalin-induced Swiss mouse model of hyperalgesia assessed as time spent licking the injected paw in early phase at 39 mM/kg, po pretreated for 1 hr followed by formalin injection and measured up to 5 mins (reference value: 74 +/- 7.7 secs); format: functional
# [15] = Cytotoxicity against human HepG2 cells assessed as cell viability at 20 to 40 uM after 6 hrs by trypan blue exclusion assay relative to control; format: cell-based; details: read-out: Activity
# Mus musculus [16] = experiment: Inhibition of serum COX1 level in Swiss mouse model of carragenan-induced paw edema at 100 mM/kg, po pretreated for 1 hr followed by carrageenan treatment measured after 3 hrs by ELISA; format: functional
# Summary of the method: (§4)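 Swiss mice (n=8) received compound (100 mM/kg) or vehicle orally 1 h before intraplantar carrageenan; indomethacin was the positive control. Three hours later, blood was drawn from the heart under chloral hydrate anaesthesia and serum was collected. COX-1 and COX-2 protein was measured by sandwich ELISA read at 450 nm and expressed as percent COX level.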
# Mus musculus [17] = experiment: Inhibition of serum COX2 level in Swiss mouse model of carragenan-induced paw edema at 100 mM/kg, po pretreated for 1 hr followed by carrageenan treatment measured after 3 hrs by ELISA; format: functional; summary of the method: as §4
smiles,measurement,setting,value
COc1ccc(/C=N/NC(=O)c2ccc(CN3CCCC(O)C3)cc2)cc1 (stereo not drawn),Activity,Mus musculus [1],25.71 µL
same,Time,Mus musculus [2],15.86 s
same,inhibition,[3],Dose-dependent effect
same,IC50,Acetylcholinesterase [4],13.2 µM
same,inhibition,[5],> 60%
same,Ki,Acetylcholinesterase [6],11.5 µM
same,IC50,Cholinesterase,91.9 µM
same,inhibition,[7],Dose-dependent effect
same,ED50,Mus musculus [8],68.3 µmol/kg
same,Time,Mus musculus [9],13.29 s
same,Ratio IC50,[10],7
same,Activity_index,Mus musculus [11],161.1
O=C(N/N=C/c1ccc(-n2ccnc2)cc1)c1ccc(CN2CCCC(O)C2)cc1 (stereo not drawn),inhibition,[3],Dose-dependent effect
same,IC50,Acetylcholinesterase [4],21.7 µM
same,inhibition,[5],> 60%
same,Ki,Acetylcholinesterase [6],21.1 µM
same,IC50,Cholinesterase,39.6 µM
same,inhibition,[7],Dose-dependent effect
same,Ratio IC50,[10],1.8
O=C(N/N=C/c1ccc(Br)cc1)c1ccc(CN2CCCC(O)C2)cc1 (stereo not drawn),inhibition,[3],Dose-dependent effect
same,IC50,Acetylcholinesterase [4],11.9 µM
same,inhibition,[5],> 60%
same,Activity_index,Mus musculus [11],235.8
O=C(N/N=C/c1ccccc1)c1ccc(CN2CCCC(O)C2)cc1 (stereo not drawn),inhibition,[3],Dose-dependent effect
same,IC50,Acetylcholinesterase [4],30 µM
same,inhibition,[5],> 60%
CC(C)Cc1ccc(C(C)C(=O)O)cc1 (stereo not drawn),inhibition,[12],88%
CN1CC[C@]23c4c5ccc(O)c4O[C@H]2[C@@H](O)C=C[C@H]3[C@H]1C5 [MORPHINE],Time,Mus musculus [13],3.375 s
same,Time,Mus musculus [14],7.5 s
COc1cccc2c1C(=O)c1c(O)c3c(c(O)c1C2=O)C[C@@](O)(C(=O)CO)C[C@@H]3O[C@H]1C[C@H](N)[C@H](O)[C@H](C)O1 [DOXORUBICIN],"viability at 6 h, 40 µM",[15],> 90%
O=C(N/N=C/c1ccc(N2CCOCC2)cc1)c1ccc(CN2CCCC(O)C2)cc1 (stereo not drawn),Activity,Mus musculus [1],21.43 µL
same,Time,Mus musculus [2],69.67 s
same,IC50,Acetylcholinesterase [4],≥ 100 µM
same,ED50,Mus musculus [8],2.67 µmol/kg
same,Time,Mus musculus [9],62.75 s
same,Activity_index,Mus musculus [11],83.96
Nc1ccc(/C=N/NC(=O)c2ccc(CN3CCCC(O)C3)cc2)cc1 (stereo not drawn),inhibition,[3],Dose-dependent effect
same,IC50,Acetylcholinesterase [4],21.5 µM
same,inhibition,[5],> 60%
same,Activity_index,Mus musculus [11],244.4
O=C(N/N=C/c1ccc(N2CCCCC2)cc1)c1ccc(CN2CCCC(O)C2)cc1 (stereo not drawn),Time,Mus musculus [2],110 s
same,inhibition,[3],Dose-dependent effect
same,IC50,Acetylcholinesterase [4],10.9 µM
same,inhibition,[5],> 60%
same,Ki,Acetylcholinesterase [6],9.7 µM
same,IC50,Cholinesterase,58.1 µM
same,inhibition,[7],Dose-dependent effect
same,Time,Mus musculus [9],19.63 s
same,Ratio IC50,[10],5.3
same,Activity_index,Mus musculus [11],64.56
CC(=O)OC1CCCN(Cc2ccc(C(=O)N/N=C/c3ccc(N)cc3)cc2)C1 (stereo not drawn),Activity,Mus musculus [1],11.43 µL
same,Time,Mus musculus [2],69.75 s
same,IC50,Acetylcholinesterase [4],≥ 100 µM
same,ED50,Mus musculus [8],4.2 µmol/kg
same,Time,Mus musculus [9],47.75 s
same,Activity_index,Mus musculus [11],146.1
COc1cc2c(cc1OC)C(=O)C(CC1CCN(Cc3ccccc3)CC1)C2 (stereo not drawn) [DONEPEZIL],"viability at 6 h, 40 µM",[15],> 90%
O=C(N/N=C/c1ccc([N+](=O)[O-])cc1)c1ccc(CN2CCCC(O)C2)cc1 (stereo not drawn),inhibition,[3],Dose-dependent effect
same,IC50,Acetylcholinesterase [4],2.71 µM
same,inhibition,[5],> 60%
same,Ki,Acetylcholinesterase [6],2.45 µM
same,IC50,Cholinesterase,33.9 µM
same,inhibition,[7],Dose-dependent effect
same,Ratio IC50,[10],12.5
same,Activity_index,Mus musculus [11],320.1
CC(=O)OC1CCCN(Cc2ccc(C(=O)N/N=C/c3ccc(Br)cc3)cc2)C1 (stereo not drawn),IC50,Acetylcholinesterase [4],≥ 100 µM
same,Activity_index,Mus musculus [11],206.9
COc1ccc2c(c1)c(CC(=O)O)c(C)n2C(=O)c1ccc(Cl)cc1 [INDOMETHACIN],Activity,Mus musculus [1],14.29 µL
same,Time,Mus musculus [2],22.75 s
same,inhibition (INH),Mus musculus [16],52%
same,ED50,Mus musculus [8],2.12 µmol/kg
same,Time,Mus musculus [9],65.43 s
same,inhibition (INH),Mus musculus [17],40%
same,Activity_index,Mus musculus [11],158.1
CSc1ccc(/C=N/NC(=O)c2ccc(CN3CCCC(O)C3)cc2)cc1 (stereo not drawn),inhibition,[3],Dose-dependent effect
same,IC50,Acetylcholinesterase [4],10.4 µM
same,inhibition,[5],> 60%
same,Ki,Acetylcholinesterase [6],8.42 µM
same,IC50,Cholinesterase,59.3 µM
same,inhibition,[7],Dose-dependent effect
same,Ratio IC50,[10],5.7
same,Activity_index,Mus musculus [11],260.3
O=C(N/N=C/c1ccc(N2CCCC2)cc1)c1ccc(CN2CCCC(O)C2)cc1 (stereo not drawn),inhibition,[3],Dose-dependent effect
same,IC50,Acetylcholinesterase [4],14.7 µM
same,inhibition,[5],> 60%
same,Activity_index,Mus musculus [11],206.4
CC(=O)Oc1ccc(/C=N/NC(=O)c2ccc(CN3CCCC(OC(C)=O)C3)cc2)cc1 (stereo not drawn),IC50,Acetylcholinesterase [4],≥ 100 µM
same,Activity_index,Mus musculus [11],353.1
